Source: ChEMBL document CHEMBL1148778, “Synthesis and characterization of nonsteroidal glucocorticoid receptor modulators for multiple myeloma” (J Med Chem, 2007)

What was measured:
Glucocorticoid receptor [1] = molecular target: T1, Glucocorticoid receptor (Homo sapiens, UniProt P04150); assay: Activity at human GR expressed in NHDFneo cells assessed as inhibition of IL-6 production; format: cell-based
T1 sequence (P04150 whole entry): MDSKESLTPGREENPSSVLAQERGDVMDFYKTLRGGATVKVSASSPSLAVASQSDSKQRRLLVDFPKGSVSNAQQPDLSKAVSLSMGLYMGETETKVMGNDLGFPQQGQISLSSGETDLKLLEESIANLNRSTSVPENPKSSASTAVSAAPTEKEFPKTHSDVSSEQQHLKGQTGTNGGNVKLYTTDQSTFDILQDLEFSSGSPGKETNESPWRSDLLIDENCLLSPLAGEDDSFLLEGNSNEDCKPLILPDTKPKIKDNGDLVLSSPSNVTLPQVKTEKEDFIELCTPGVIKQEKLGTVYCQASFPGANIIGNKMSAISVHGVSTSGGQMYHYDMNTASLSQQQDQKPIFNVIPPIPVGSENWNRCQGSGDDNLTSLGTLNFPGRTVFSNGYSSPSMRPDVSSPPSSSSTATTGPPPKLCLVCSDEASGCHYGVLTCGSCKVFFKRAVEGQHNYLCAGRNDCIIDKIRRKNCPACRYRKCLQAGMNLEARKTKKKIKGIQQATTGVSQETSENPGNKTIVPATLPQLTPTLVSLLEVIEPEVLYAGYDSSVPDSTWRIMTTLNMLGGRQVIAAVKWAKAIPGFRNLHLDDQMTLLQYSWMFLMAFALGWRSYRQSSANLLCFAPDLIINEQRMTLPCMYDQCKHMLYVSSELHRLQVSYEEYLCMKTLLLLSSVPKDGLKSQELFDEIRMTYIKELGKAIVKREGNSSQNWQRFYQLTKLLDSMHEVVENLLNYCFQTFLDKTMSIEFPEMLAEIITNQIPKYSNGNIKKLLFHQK

RPMI-8226 [2] = assay: Antiproliferative activity against human RPMI8226 cells after 4 days relative to Dexamethasone; format: functional
RPMI-8226 [3] = assay: Antiproliferative activity against human RPMI8226 cells after 4 days; format: functional, cell-based; conditions: RPMI-8226, 96 h
Glucocorticoid receptor [4] = molecular target: T1, Glucocorticoid receptor; assay: Agonist activity at human GR expressed in CV1 cells by GRE activation assay; format: functional, cell-based, CV-1
Glucocorticoid receptor [5] = molecular target: T1, Glucocorticoid receptor; assay: Binding affinity to GR
Androgen receptor = molecular target: T2, Androgen receptor (Homo sapiens, UniProt P10275); assay: Binding affinity to AR
T2 sequence (P10275 whole entry): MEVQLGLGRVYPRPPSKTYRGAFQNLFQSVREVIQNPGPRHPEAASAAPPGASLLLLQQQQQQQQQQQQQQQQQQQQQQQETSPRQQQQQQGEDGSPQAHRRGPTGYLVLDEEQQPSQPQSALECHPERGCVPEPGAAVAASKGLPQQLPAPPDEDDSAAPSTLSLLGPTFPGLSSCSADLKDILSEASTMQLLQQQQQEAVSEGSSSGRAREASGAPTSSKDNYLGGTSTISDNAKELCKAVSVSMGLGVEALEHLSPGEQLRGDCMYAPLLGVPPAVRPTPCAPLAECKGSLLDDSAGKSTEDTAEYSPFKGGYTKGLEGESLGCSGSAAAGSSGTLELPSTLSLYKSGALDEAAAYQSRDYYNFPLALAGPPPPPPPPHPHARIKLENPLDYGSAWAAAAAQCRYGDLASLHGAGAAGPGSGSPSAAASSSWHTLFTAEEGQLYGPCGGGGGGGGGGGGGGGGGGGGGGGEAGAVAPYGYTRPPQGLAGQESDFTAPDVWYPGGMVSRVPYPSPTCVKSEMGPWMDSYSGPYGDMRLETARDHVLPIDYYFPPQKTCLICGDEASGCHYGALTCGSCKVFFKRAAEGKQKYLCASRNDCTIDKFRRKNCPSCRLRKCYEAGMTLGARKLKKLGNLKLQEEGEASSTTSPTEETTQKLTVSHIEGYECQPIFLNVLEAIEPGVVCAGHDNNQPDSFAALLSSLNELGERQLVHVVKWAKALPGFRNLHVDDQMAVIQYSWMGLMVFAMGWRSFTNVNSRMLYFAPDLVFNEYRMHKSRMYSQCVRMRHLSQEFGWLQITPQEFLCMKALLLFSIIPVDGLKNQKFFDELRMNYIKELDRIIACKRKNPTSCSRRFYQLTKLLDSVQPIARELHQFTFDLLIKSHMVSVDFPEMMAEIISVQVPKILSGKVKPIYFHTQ

Progesterone receptor = molecular target: T3, Progesterone receptor (Homo sapiens, UniProt P06401); assay: Binding affinity to PR
T3 sequence (P06401 whole entry): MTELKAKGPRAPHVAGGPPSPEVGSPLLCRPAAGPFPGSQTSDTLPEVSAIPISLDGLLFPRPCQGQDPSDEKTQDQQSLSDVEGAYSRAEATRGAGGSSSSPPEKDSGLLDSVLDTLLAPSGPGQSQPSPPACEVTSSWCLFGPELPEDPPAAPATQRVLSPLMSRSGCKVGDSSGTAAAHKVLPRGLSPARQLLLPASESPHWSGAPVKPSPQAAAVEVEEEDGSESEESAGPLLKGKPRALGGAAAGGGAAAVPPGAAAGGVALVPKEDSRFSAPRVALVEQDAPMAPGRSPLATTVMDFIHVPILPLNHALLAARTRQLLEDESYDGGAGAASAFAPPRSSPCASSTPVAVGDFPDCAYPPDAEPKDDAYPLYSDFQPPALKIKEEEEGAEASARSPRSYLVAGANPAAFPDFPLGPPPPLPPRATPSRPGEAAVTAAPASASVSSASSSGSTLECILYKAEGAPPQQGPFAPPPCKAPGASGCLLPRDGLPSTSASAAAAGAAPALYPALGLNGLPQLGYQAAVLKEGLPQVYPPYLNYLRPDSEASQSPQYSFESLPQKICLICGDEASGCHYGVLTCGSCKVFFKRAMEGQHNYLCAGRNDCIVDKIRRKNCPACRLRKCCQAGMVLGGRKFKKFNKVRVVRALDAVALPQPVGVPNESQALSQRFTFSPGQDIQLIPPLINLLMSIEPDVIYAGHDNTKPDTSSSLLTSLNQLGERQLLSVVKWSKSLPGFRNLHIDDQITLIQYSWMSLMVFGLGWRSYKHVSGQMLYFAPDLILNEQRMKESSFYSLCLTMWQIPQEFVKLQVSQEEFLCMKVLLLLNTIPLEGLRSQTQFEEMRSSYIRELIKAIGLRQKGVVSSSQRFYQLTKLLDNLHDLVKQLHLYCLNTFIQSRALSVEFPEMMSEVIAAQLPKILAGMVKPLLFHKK
Outline: (§1)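 Competitive binding assays on PR and MR. Values are means of at least three separate experiments, each with triplicate determinations, ± SEM. A value without SEM comes from a single determination.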

[6] = molecular target: T4, Mineralocorticoid receptor (Homo sapiens, UniProt P08235); assay: Binding affinity to MR; outline: as §1
T4 sequence (P08235 whole entry): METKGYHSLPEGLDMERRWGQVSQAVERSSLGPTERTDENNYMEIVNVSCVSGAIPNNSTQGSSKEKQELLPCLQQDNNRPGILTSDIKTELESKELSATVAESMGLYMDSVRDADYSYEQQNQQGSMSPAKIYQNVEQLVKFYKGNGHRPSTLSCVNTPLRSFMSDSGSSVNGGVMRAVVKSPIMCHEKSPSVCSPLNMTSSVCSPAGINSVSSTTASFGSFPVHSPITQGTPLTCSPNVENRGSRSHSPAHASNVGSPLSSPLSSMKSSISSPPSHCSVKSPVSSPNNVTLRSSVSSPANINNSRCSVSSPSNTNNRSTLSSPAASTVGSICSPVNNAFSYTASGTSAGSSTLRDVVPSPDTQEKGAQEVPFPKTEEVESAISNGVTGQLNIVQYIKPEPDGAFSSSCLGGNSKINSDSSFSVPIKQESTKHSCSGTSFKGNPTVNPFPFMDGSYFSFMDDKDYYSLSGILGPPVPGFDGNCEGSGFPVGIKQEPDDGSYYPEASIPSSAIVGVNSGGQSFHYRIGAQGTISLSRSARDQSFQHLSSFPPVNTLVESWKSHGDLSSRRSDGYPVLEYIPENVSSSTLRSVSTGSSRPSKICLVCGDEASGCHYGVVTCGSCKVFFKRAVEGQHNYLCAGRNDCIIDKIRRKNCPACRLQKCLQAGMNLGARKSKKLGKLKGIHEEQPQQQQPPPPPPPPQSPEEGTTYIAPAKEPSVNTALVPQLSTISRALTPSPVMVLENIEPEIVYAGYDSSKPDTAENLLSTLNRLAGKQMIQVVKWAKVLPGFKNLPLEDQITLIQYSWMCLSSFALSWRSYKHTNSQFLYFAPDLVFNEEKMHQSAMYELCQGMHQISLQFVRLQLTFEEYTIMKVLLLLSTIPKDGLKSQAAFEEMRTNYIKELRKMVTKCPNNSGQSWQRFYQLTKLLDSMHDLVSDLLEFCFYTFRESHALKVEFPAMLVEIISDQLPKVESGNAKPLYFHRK

Glucocorticoid receptor [7] = molecular target: T1, Glucocorticoid receptor; assay: Antagonist activity at human GR expressed in CV1 cells by GRE activation assay; format: functional, cell-based, CV-1
RPMI-8226 [8] = assay: Inhibition of tumor growth in human RPMI8226 cells xenografted nude mouse at 30 mg/kg, po after 4 weeks relative to Dexamethasone; format: functional
RPMI-8226 [9] = assay: Inhibition of tumor growth in human RPMI8226 cells xenografted nude mouse at 10 mg/kg, po after 4 weeks relative to Dexamethasone; format: functional
RPMI-8226 [10] = assay: Inhibition of tumor growth in human RPMI8226 cells xenografted nude mouse at 3 mg/kg, po after 4 weeks relative to Dexamethasone; format: functional

| IC50 (Glucocorticoid receptor [1]) [nM] | IC50 (RPMI-8226 [3]) [nM] | EC50 (Glucocorticoid receptor [4]) [nM] | EC50 (Glucocorticoid receptor [7]) [nM] | Compound | Efficacy (RPMI-8226 [2]) [%] | further results |
| --- | --- | --- | --- | --- | --- | --- |
| – | – | – | 0.6 | CCCCC(O)c1ccsc1/C=C1\Oc2ccc(O)c(OC)c2-c2ccc3c(c21)C(C)=CC(C)(C)N3 (racemic) | – | – |
| – | – | – | 0.3 | COc1c(O)ccc2c1-c1ccc3c(c1/C(=C/c1sccc1C(O)C(F)(F)F)O2)C(C)=CC(C)(C)N3 (racemic) | – | Efficacy (RPMI-8226 [8]): 97%; Ki (Glucocorticoid receptor [5]): 1.4 nM; Ki (Androgen receptor): 1900 nM; Efficacy (RPMI-8226 [9]): 89%; Efficacy (RPMI-8226 [10]): 52%; Ki (Progesterone receptor): 1780 nM; Ki [6]: 670 nM |
| 0.9 | 18 | 0.5 | – | COc1c(O)ccc2c1-c1ccc3c(c1/C(=C/c1sccc1CNCC(F)(F)F)O2)C(C)=CC(C)(C)N3 | 96 | – |
| – | – | – | 1.4 | COc1c(O)ccc2c1-c1ccc3c(c1/C(=C/c1sccc1C(O)C(F)(F)F)O2)C(C)=CC(C)(C)N3 (stereo in doubt; (-)-15) | – | – |
| – | – | – | 0.2 | COc1c(O)ccc2c1-c1ccc3c(c1/C(=C/c1sccc1C(O)C(F)(F)F)O2)C(C)=CC(C)(C)N3 (single isomer, unassigned; (+)) | – | – |
| – | – | – | 1.3 | COc1c(O)ccc2c1-c1ccc3c(c1/C(=C/c1sccc1C(C)O)O2)C(C)=CC(C)(C)N3 (racemic) | – | Ki (Glucocorticoid receptor [5]): 1.2 nM; Ki (Androgen receptor): 1530 nM; Ki (Progesterone receptor): 2290 nM; Ki [6]: 410 nM |

More lines, now with the values behind:

| Compound | IC50 (Glucocorticoid receptor [1]) [nM] | IC50 (RPMI-8226 [3]) [nM] | EC50 (Glucocorticoid receptor [4]) [nM] | EC50 (Glucocorticoid receptor [7]) [nM] | Efficacy (RPMI-8226 [2]) [%] | further results |
| --- | --- | --- | --- | --- | --- | --- |
| COc1c(O)ccc2c1-c1ccc3c(c1/C(=C/c1sccc1C(=O)N1CCCCC1)O2)C(C)=CC(C)(C)N3 | 1 | 16 | 0.3 | – | 95 | – |
| COc1c(O)ccc2c1-c1ccc3c(c1/C(=C/c1sccc1/C(C)=N/O)O2)C(C)=CC(C)(C)N3 | 1.1 | 9.9 | 5 | – | 96 | Ki (Glucocorticoid receptor [5]): 0.6 nM; Ki (Androgen receptor): 290 nM; Ki (Progesterone receptor): 790 nM; Ki [6]: 21 nM |
| COc1c(O)ccc2c1-c1ccc3c(c1/C(=C/c1sccc1C#N)O2)C(C)=CC(C)(C)N3 | 0.8 | 14 | 0.2 | – | 87 | – |
| COc1c(O)ccc2c1-c1ccc3c(c1/C(=C/c1sccc1COCCO)O2)C(C)=CC(C)(C)N3 | 1 | 22 | 1.6 | – | 98 | – |
| COc1c(O)ccc2c1-c1ccc3c(c1/C(=C/c1sccc1C(=O)C1CCCCC1)O2)C(C)=CC(C)(C)N3 | – | – | – | 0.4 | – | – |
| C[C@@H]1C[C@H]2[C@@H]3CCC4=CC(=O)C=C[C@]4(C)[C@@]3(F)[C@@H](O)C[C@]2(C)[C@@]1(O)C(=O)CO [DEXAMETHASONE] | – | 6.5 | – | – | 100 | – |
| CCO/N=C(\C)c1ccsc1/C=C1\Oc2ccc(O)c(OC)c2-c2ccc3c(c21)C(C)=CC(C)(C)N3 | 0.5 | 16 | 0.4 | 1.9 | 98 | – |
| COc1c(O)ccc2c1-c1ccc3c(c1/C(=C/c1sccc1C(C)=O)O2)C(C)=CC(C)(C)N3 | 0.3 | 16 | 0.6 | – | 95 | – |
| COC(=O)c1ccsc1/C=C1\Oc2ccc(O)c(OC)c2-c2ccc3c(c21)C(C)=CC(C)(C)N3 | 1.8 | 27 | 1.4 | – | 95 | – |
| CC/C=C(\C)c1ccsc1/C=C1\Oc2ccc(O)c(OC)c2-c2ccc3c(c21)C(C)=CC(C)(C)N3 | 6.1 | 22 | 0.5 | – | 94 | Ki (Glucocorticoid receptor [5]): 4.4 nM; Ki (Androgen receptor): 346 nM; Ki (Progesterone receptor): 57 nM; Ki [6]: 42 nM |
